Measurements published in PMC10769797 (The Oncologist, 2023).

Experiments:
[1] = system: patients with advanced solid tumors; experiment: Phase I dose-escalation safety: adverse events; type: in vivo, human
[2] = Plasma pharmacokinetics, noncompartmental analysis; type: in vivo, human
In short: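 Oral dosing QD (part A1) or TIW (part A2). Intensive plasma samples were taken after the dose on cycle 1 days 1 and 15, for up to 24 h (A1) or 48 h (A2). Cmax, Tmax, AUC(0-Inf) and terminal half-life came from plasma concentrations by standard noncompartmental analysis, with descriptive statistics.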

[3] = biological target: CDK7 (Homo sapiens, UniProt P50613); experiment: CDK7-target occupancy assay; type: in vivo
In short: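 Skin biopsies were taken at baseline (≤14 days pre-dose) and 6–8 h postdose on days 1 and 15; PBMCs predose day 1 and 8 h postdose days 1 and 15. Lysates were labelled with a biotinylated probe. Anti-cyclin H captured CDK7/cyclin H on MSD plates. Unbound CDK7 was read with SULFO-TAG streptavidin, total with anti-CDK7 mAb. Skin occupancy was baseline-normalised unbound/total; PBMC occupancy was unbound versus day-1 predose.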

Chain of CDK7 (P50613 2-346 limits assumed): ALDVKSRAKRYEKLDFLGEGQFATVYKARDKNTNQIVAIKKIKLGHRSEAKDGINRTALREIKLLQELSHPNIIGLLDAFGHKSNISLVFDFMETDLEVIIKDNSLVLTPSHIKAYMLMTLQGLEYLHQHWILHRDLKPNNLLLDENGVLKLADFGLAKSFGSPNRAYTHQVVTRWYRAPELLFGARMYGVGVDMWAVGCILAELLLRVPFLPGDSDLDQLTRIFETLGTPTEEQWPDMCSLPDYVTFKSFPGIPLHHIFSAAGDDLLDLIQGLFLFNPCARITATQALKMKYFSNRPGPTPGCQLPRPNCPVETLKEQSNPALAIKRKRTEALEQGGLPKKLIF
Chain of CDK7 (P51946 whole entry partner): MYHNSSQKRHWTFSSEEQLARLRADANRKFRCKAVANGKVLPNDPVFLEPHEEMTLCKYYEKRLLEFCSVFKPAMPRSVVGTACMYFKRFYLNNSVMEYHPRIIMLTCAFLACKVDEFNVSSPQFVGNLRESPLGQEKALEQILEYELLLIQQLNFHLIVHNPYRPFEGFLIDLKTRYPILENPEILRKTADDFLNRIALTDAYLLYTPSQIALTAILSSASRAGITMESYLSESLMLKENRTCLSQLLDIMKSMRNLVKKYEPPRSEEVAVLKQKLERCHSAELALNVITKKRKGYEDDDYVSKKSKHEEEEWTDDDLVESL
Chain of CDK7 (P51948 whole entry partner): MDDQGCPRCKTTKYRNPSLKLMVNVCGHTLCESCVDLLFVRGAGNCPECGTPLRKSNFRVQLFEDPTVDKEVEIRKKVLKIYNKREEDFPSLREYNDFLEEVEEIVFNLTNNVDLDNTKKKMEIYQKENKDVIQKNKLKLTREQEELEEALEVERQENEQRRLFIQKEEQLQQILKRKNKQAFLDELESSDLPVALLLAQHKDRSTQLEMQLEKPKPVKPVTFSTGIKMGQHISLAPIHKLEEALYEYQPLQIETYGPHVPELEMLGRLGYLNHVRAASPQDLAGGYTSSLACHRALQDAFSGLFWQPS

## Cc1cc(NC2CCN(C(=O)OC3CCN(C(=O)/C=C/CN(C)C)C3)CC2)n2ncc(C(C)C)c2n1 (stereo not shown) [LY3405105]
[1]; QD (N = 43), Any grade
  Patients with ≥1 SAE related to study treatment: 7 (16) n (%)
  Patients with ≥1 TRAE: 29 (67) n (%)
  SAE related to study treatment: Abdominal pain: 1 (2) n (%)
  SAE related to study treatment: Acute kidney injury: 1 (2) n (%)
  SAE related to study treatment: Alanine aminotransferase increase: 1 (2) n (%)
  SAE related to study treatment: Diarrhea: 2 (5) n (%)
  SAE related to study treatment: Dyspnea: 1 (2) n (%)
  SAE related to study treatment: Hypotension: 1 (2) n (%)
  SAE related to study treatment: Mucosal inflammation: 1 (2) n (%)
  SAE related to study treatment: Nausea: 1 (2) n (%)
  SAE related to study treatment: Ophthalmic herpes zoster: 1 (2) n (%)
  SAE related to study treatment: Platelet count decrease: 1 (2) n (%)
  TRAE: Abdominal pain: 6 (14) n (%)
  TRAE: Anemia: 5 (12) n (%)
  TRAE: Asthenia: 2 (5) n (%)
  TRAE: Diarrhea: 18 (42) n (%)
  TRAE: Fatigue: 8 (19) n (%)
  TRAE: Nausea: 9 (21) n (%)
  TRAE: Platelet count decrease: 6 (14) n (%)
  TRAE: Vomiting: 8 (19) n (%)
[1]; QD (N = 43), ≥Grade 3
  Patients with ≥1 SAE related to study treatment: 6 (14) n (%)
  Patients with ≥1 TRAE: 10 (23) n (%)
  SAE related to study treatment: Abdominal pain: 0 n (%)
  SAE related to study treatment: Acute kidney injury: 1 (2) n (%)
  SAE related to study treatment: Alanine aminotransferase increase: 1 (2) n (%)
  SAE related to study treatment: Diarrhea: 2 (5) n (%)
  SAE related to study treatment: Dyspnea: 1 (2) n (%)
  SAE related to study treatment: Hypotension: 0 n (%)
  SAE related to study treatment: Mucosal inflammation: 1 (2) n (%)
  SAE related to study treatment: Nausea: 1 (2) n (%)
  SAE related to study treatment: Ophthalmic herpes zoster: 1 (2) n (%)
  SAE related to study treatment: Platelet count decrease: 1 (2) n (%)
  TRAE: Abdominal pain: 0 n (%)
  TRAE: Anemia: 2 (5) n (%)
  TRAE: Asthenia: 0 n (%)
  TRAE: Diarrhea: 2 (5) n (%)
  TRAE: Fatigue: 1 (2) n (%)
  TRAE: Nausea: 1 (2) n (%)
  TRAE: Platelet count decrease: 3 (7) n (%)
  TRAE: Vomiting: 0 n (%)
[1]; QD, oral monotherapy, patients
  Maximum tolerated dose (MTD): 20 mg
  Recommended phase II dose (RP2D): 20 mg
[1]; TIW (N = 11), Any grade
  Patients with ≥1 SAE related to study treatment: 0 n (%)
  Patients with ≥1 TRAE: 6 (55) n (%)
  SAE related to study treatment: Abdominal pain: 0 n (%)
  SAE related to study treatment: Acute kidney injury: 0 n (%)
  SAE related to study treatment: Alanine aminotransferase increase: 0 n (%)
  SAE related to study treatment: Diarrhea: 0 n (%)
  SAE related to study treatment: Dyspnea: 0 n (%)
  SAE related to study treatment: Hypotension: 0 n (%)
  SAE related to study treatment: Mucosal inflammation: 0 n (%)
  SAE related to study treatment: Nausea: 0 n (%)
  SAE related to study treatment: Ophthalmic herpes zoster: 0 n (%)
  SAE related to study treatment: Platelet count decrease: 0 n (%)
  TRAE: Abdominal pain: 0 n (%)
  TRAE: Anemia: 1 (9) n (%)
  TRAE: Asthenia: 4 (36) n (%)
  TRAE: Diarrhea: 0 n (%)
  TRAE: Fatigue: 0 n (%)
  TRAE: Nausea: 1 (9) n (%)
  TRAE: Platelet count decrease: 0 n (%)
  TRAE: Vomiting: 0 n (%)
[1]; TIW (N = 11), ≥Grade 3
  Patients with ≥1 SAE related to study treatment: 0 n (%)
  Patients with ≥1 TRAE: 0 n (%)
  SAE related to study treatment: Abdominal pain: 0 n (%)
  SAE related to study treatment: Acute kidney injury: 0 n (%)
  SAE related to study treatment: Alanine aminotransferase increase: 0 n (%)
  SAE related to study treatment: Diarrhea: 0 n (%)
  SAE related to study treatment: Dyspnea: 0 n (%)
  SAE related to study treatment: Hypotension: 0 n (%)
  SAE related to study treatment: Mucosal inflammation: 0 n (%)
  SAE related to study treatment: Nausea: 0 n (%)
  SAE related to study treatment: Ophthalmic herpes zoster: 0 n (%)
  SAE related to study treatment: Platelet count decrease: 0 n (%)
  TRAE: Abdominal pain: 0 n (%)
  TRAE: Anemia: 0 n (%)
  TRAE: Asthenia: 0 n (%)
  TRAE: Diarrhea: 0 n (%)
  TRAE: Fatigue: 0 n (%)
  TRAE: Nausea: 0 n (%)
  TRAE: Platelet count decrease: 0 n (%)
  TRAE: Vomiting: 0 n (%)
[1]; Total (N = 54), Any grade
  Patients with ≥1 SAE related to study treatment: 7 (13) n (%)
  Patients with ≥1 TRAE: 35 (65) n (%)
  SAE related to study treatment: Abdominal pain: 1 (2) n (%)
  SAE related to study treatment: Acute kidney injury: 1 (2) n (%)
  SAE related to study treatment: Alanine aminotransferase increase: 1 (2) n (%)
  SAE related to study treatment: Diarrhea: 2 (4) n (%)
  SAE related to study treatment: Dyspnea: 1 (2) n (%)
  SAE related to study treatment: Hypotension: 1 (2) n (%)
  SAE related to study treatment: Mucosal inflammation: 1 (2) n (%)
  SAE related to study treatment: Nausea: 1 (2) n (%)
  SAE related to study treatment: Ophthalmic herpes zoster: 1 (2) n (%)
  SAE related to study treatment: Platelet count decrease: 1 (2) n (%)
  TRAE: Abdominal pain: 6 (11) n (%)
  TRAE: Anemia: 6 (11) n (%)
  TRAE: Asthenia: 6 (11) n (%)
  TRAE: Diarrhea: 18 (33) n (%)
  TRAE: Fatigue: 8 (15) n (%)
  TRAE: Nausea: 10 (19) n (%)
  TRAE: Platelet count decrease: 6 (11) n (%)
  TRAE: Vomiting: 8 (15) n (%)
[1]; Total (N = 54), ≥Grade 3
  Patients with ≥1 SAE related to study treatment: 6 (11) n (%)
  Patients with ≥1 TRAE: 10 (19) n (%)
  SAE related to study treatment: Abdominal pain: 0 n (%)
  SAE related to study treatment: Acute kidney injury: 1 (2) n (%)
  SAE related to study treatment: Alanine aminotransferase increase: 1 (2) n (%)
  SAE related to study treatment: Diarrhea: 2 (4) n (%)
  SAE related to study treatment: Dyspnea: 1 (2) n (%)
  SAE related to study treatment: Hypotension: 0 n (%)
  SAE related to study treatment: Mucosal inflammation: 1 (2) n (%)
  SAE related to study treatment: Nausea: 1 (2) n (%)
  SAE related to study treatment: Ophthalmic herpes zoster: 1 (2) n (%)
  SAE related to study treatment: Platelet count decrease: 1 (2) n (%)
  TRAE: Abdominal pain: 0 n (%)
  TRAE: Anemia: 2 (4) n (%)
  TRAE: Asthenia: 0 n (%)
  TRAE: Diarrhea: 2 (4) n (%)
  TRAE: Fatigue: 1 (2) n (%)
  TRAE: Nausea: 1 (2) n (%)
  TRAE: Platelet count decrease: 3 (6) n (%)
  TRAE: Vomiting: 0 n (%)
[1]; all 54 enrolled patients, all DLTs in part A1 (QD)
  Patients with dose-limiting toxicities: Seven
[1]; all patients (N = 54)
  Patients reporting at least one treatment-related adverse event (TRAE): 64.8%
[1]; part A1, 20 mg QD
  Dose-limiting toxicity: no DLT was observed
[1]; part A1, 1, 2, 4, 8, 15, or 30 mg QD
  Dose-limiting toxicity: no DLT was observed
[1]; part A1, corresponds to doses of 30 to 45 mg QD
  Start of the steady-state AUC range where DLTs were observed: approximately 1000 ng h/mL
[1]; part A2 (TIW), 2 mg, 4 mg, or 8 mg
  Dose-limiting toxicity: no DLT was observed
[2]; 1 to 45 mg QD day 1, 1 to 35 mg QD day 15, 2 to 8 mg TIW day 1 and day 15
  Dose dependence of plasma exposure: exposures increased with dose
[2]; oral dosing, assessed in the TIW group
  Geometric mean terminal elimination half-life: 15 to 19 h
[2]; oral dosing, patients
  Median time to maximum concentration: 1 to 2 h
[3]; QD, steady state on day 15
  Dose at which near maximal CDK7-target occupancy was achieved: ≥ 15 mg
[3]; highest observed in the trial
  CDK7-target occupancy observed: up to 90%
[3]; part A1, skin, day 15, corresponds to doses at 15 mg QD
  Steady-state AUC above which maximum skin target occupancy occurred: approximately 500 ng h/mL
[3]; skin and peripheral blood, day 15, ≥15 mg QD
  CDK7-target occupancy (near maximal): 75%
[3]; ≥15 mg once daily
  CDK7 target occupancy: > 75%
